An excerpt weighted towards active compounds, which were near 3.5% of everything screened.
MrgX1 antagonist – antagonists of human MrgX1 receptor, primary screen, HEK293 cells, Fluo-4 calcium flux. BAM8-22 antagonism; hits give low values. B-score at 10 µM. 310,000 compounds, 1.3% hits;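 active = calcium-response B-score plate-corrected more than 3 library SD below zero, starting fluorescence within 5 deviations, no agonist response on first addition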;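 note: peak minus trough fluorescence over baseline after final BAM8-22 challenge near maximal dose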
Target sequence (Q96LB2 whole entry, looked up): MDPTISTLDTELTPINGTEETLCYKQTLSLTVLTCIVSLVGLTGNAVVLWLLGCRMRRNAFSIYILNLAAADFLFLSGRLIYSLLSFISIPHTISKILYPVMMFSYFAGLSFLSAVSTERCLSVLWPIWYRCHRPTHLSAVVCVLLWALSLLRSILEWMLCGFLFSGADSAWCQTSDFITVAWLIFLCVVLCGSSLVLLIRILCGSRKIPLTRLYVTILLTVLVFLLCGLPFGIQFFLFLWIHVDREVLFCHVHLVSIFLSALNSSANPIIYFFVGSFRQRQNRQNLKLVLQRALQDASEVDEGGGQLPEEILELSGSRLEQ
RGS4 act – RGS4 potentiators or activators, primary screen, cell-based, HEK293 M3R inducible RGS4, calcium flux | B-score at 10 µM | 310,000 compounds, 0.92% hits | carbachol calcium flux Fluo4; hits give low values;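 active = B-score of the integrated calcium signal more than 4 SD below the library mean, with starting fluorescence not abnormally high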;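 note: negative B-score means reduced calcium response which marks RGS4 activation or potentiation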
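System – HEK293 FlpIn-TREx cells, stable M3R, doxycycline-inducible RGS4 · Reagent – ECmax carbachol challenge · Times – compound preincubation 20 min at room temperature before agonist · Technique – Fluo4 fluorescence kinetic imaging of calcium · Measure – B score of integrated Fluo4 ratio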
MrgX1 PAM – positive allosteric modulators of MrgX1, primary screen, HEK293 cells, Fluo-4 calcium flux. 310,000 compounds, 0.63% hits. Mas-related G-protein coupled receptor member X1 (Homo sapiens), Q96LB2. B-score at 10 µM. FDSS; hits give high values;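 active = plate-corrected calcium response at least 3 library SD above typical, normal starting fluorescence, not activating the receptor alone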;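 note: compound read alongside a low EC10 to EC30 dose of BAM8-22 agonist; peak minus trough fluorescence over baseline measured at the second addition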
RGS4 inh – RGS4 inhibitors, primary screen, cell-based, HEK293 M3R inducible RGS4, calcium flux; Regulator of G-protein signaling 4 (Homo sapiens), P49798; B-score at 10 µM; 310,000 compounds, 0.45% hits; Fluo-4 calcium flux; hits give high values; triggered by carbachol at its EC20;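 active = B-score, a plate-corrected calcium signal, over three deviations above library mean, with baseline fluorescence within five deviations of library mean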;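 note: RGS4 expression induced by doxycycline in cells with stable M3 receptor; B-score is computed from the integrated fluorescence ratio over baseline after carbachol; higher B-score means a larger calcium signal and so more RGS4 inhibition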
Target sequence (P49798 whole entry, looked up): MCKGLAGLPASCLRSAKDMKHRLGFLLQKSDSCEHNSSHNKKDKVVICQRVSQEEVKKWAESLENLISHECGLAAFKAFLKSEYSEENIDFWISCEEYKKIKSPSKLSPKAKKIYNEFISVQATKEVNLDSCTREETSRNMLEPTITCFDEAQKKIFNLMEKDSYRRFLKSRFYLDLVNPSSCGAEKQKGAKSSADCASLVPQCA
MrgX1 agonist – agonists of human MrgX1 receptor, primary screen, HEK293 cells, Fluo-4 calcium flux; Mas-related G-protein coupled receptor member X1 (Homo sapiens), Q96LB2; Fluo-4 calcium fluorescence, agonist mode; hits give high values; B-score at 10 µM; 310,000 compounds, 0.44% hits; AID 588627, 2011;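 active = calcium response B-score plate-corrected fluorescence ratio at least 3 library SD, with starting fluorescence B-score inside 5 SD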
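System: HEK293 cells stably expressing human MrgX1 receptor; Dosing: test compound in the initial addition of three; Schedule: overnight plating, then 30 min 37 °C plus 30 min room-temperature dye loading; Detection: kinetic calcium dye fluorescence, Fluo-4 NW; Controls: per-plate positive and negative controls for Z′ factor.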
MrgX1 ag reconf – MrgX1 receptor agonists, duplicate retest, confirmation, HEK293 cells, Fluo-4 calcium flux; Fluo-4 calcium fluorescence, FDSS; shares compounds with MrgX1 agonist; activation, % at 10 µM; 600 compounds, 78% hits;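 active = calcium signal rise, corrected for plate position, at least 3 library SD high, with starting brightness within 5 such deviations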
HEK293 Ca flux – nonspecific calcium signal in parental HEK293, confirmation, counter-screen for MrgX1 antagonist project, parental HEK293 cells, Fluo-4 calcium flux; Fluo-4 calcium fluorescence, FDSS; 4,000 compounds, 2% hits; shares compounds with MrgX1 antagonist; fluorescence ratio F(max-min)/F0 at 10 µM;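 active = duplicate-averaged calcium fluorescence ratio at least three times the standard deviation of buffer wells, a nonspecific response in parental cells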
HEK293 Ca counter – calcium response in parental HEK293 cells, primary screen, counter-screen for MrgX1 allosteric activator project, cell-based, Fluo-4 calcium flux, duplicate. fluorescence ratio F(max-min)/F0 at 10 µM. 4,000 compounds, 0.4% hits. Fluo-4 fluorescence ratio; hits give high values. shares compounds with MrgX1 antagonist;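 active = calcium fluorescence ratio, averaged over duplicates, at least 3 SD of the buffer-well ratio, meaning a nonspecific response in receptor-free cells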;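 note: untransfected parental HEK293 lacking MrgX1 used as counterscreen for MrgX1 allosteric activators; fluorescence change taken during the second addition on a kinetic imager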
HEK293 Ca cntr2 – calcium response in parental HEK293 cells, primary screen, counter-screen for MrgX1 agonist project, cell-based, Fluo-4 calcium flux, duplicate, agonist mode; shares compounds with MrgX1 antagonist; Fluo-4 calcium fluorescence (FDSS); hits give high values; fluorescence ratio F(max-min)/F0 at 10 µM; 4,000 compounds, 8.7% hits; AID 624115, 2012;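 active = calcium fluorescence ratio at least three times the spread of buffer wells, meaning a non-specific response in parental cells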
Starred values were filed as active, the others as inactive.

CN(C)c1nc(N)c(C(=O)N=C(N)N)nc1Cl was read as MrgX1 antagonist inactive, RGS4 act inactive, MrgX1 PAM inactive, RGS4 inh inactive, MrgX1 agonist 35*, MrgX1 ag reconf 170%*, HEK293 Ca flux inactive, HEK293 Ca counter inactive and HEK293 Ca cntr2 inactive.
Cc1cc(C)n(C2CC(=O)N(c3ccc(Cl)c(Cl)c3)C2=O)n1 (stereo unspecified) was read as MrgX1 antagonist inactive, RGS4 act inactive, MrgX1 PAM inactive, RGS4 inh inactive and MrgX1 agonist inactive.
Cc1c(Br)c(O)c(Br)c2sc(=O)oc12 was read as MrgX1 antagonist inactive, MrgX1 PAM inactive, MrgX1 agonist 33*, MrgX1 ag reconf 149%*, HEK293 Ca flux inactive, HEK293 Ca counter inactive and HEK293 Ca cntr2 inactive.
OC(CNCc1ccc(F)cc1)(c1ccc(F)cc1)c1ccc(F)cc1 was read as MrgX1 antagonist inactive, RGS4 act inactive, MrgX1 PAM inactive, RGS4 inh inactive and MrgX1 agonist inactive.
Screening COc1ccc2c(n1)Sc1nc3ccccc3nc1N2 returned MrgX1 antagonist inactive, RGS4 act inactive, MrgX1 PAM inactive, RGS4 inh inactive, MrgX1 agonist 40*, MrgX1 ag reconf 501%*, HEK293 Ca flux 0.18*, HEK293 Ca counter inactive and HEK293 Ca cntr2 122*.
Screening O=C(Nc1ccc(CN2CCCCC2)cc1)c1sc2ccccc2c1Cl returned MrgX1 antagonist inactive, RGS4 act inactive, MrgX1 PAM inactive, RGS4 inh inactive and MrgX1 agonist inactive.
`Cc1cc(S(=O)(=O)NC2CC(C)(C)NC(C)(C)C2)c(Cl)cc1Cl` gave MrgX1 antagonist inactive, RGS4 act inactive, MrgX1 PAM inactive, RGS4 inh inactive and MrgX1 agonist inactive.
For O=C(Cc1ccc(Cl)cc1)NNC(=S)NC(=O)c1cccs1 the results were MrgX1 antagonist inactive, RGS4 act inactive, MrgX1 PAM inactive, RGS4 inh inactive, MrgX1 agonist 122*, MrgX1 ag reconf 316%*, HEK293 Ca flux inactive, HEK293 Ca counter inactive and HEK293 Ca cntr2 68*.
CSc1ccc(S(=O)(=O)Nc2ccc(NC(C)=O)cc2)cc1 was read as MrgX1 antagonist inactive, RGS4 act inactive, MrgX1 PAM inactive, RGS4 inh inactive and MrgX1 agonist inactive.
CCCCC(=O)NNC(=S)NC(=O)c1ccc(C)cc1 was read as MrgX1 antagonist inactive, RGS4 act inactive, MrgX1 PAM inactive, RGS4 inh inactive, MrgX1 agonist 150*, MrgX1 ag reconf 712%*, HEK293 Ca flux inactive, HEK293 Ca counter inactive and HEK293 Ca cntr2 159*.
Screening Cc1cc2oc(=O)cc(CN3CCCc4ccccc43)c2cc1C returned MrgX1 antagonist inactive, RGS4 act inactive, MrgX1 PAM inactive, RGS4 inh inactive, MrgX1 agonist 67*, MrgX1 ag reconf 179%*, HEK293 Ca flux inactive, HEK293 Ca counter inactive and HEK293 Ca cntr2 inactive.
`Cc1ccc(-c2nc3c(Cl)cc(Cl)cc3c(=O)n2O)cc1` gave MrgX1 antagonist inactive, RGS4 act inactive, MrgX1 PAM inactive, RGS4 inh inactive, MrgX1 agonist 105*, MrgX1 ag reconf 482%*, HEK293 Ca flux inactive, HEK293 Ca counter inactive and HEK293 Ca cntr2 104*.
`Cc1ccc(NC(=O)COC(=O)CCC(=O)c2cccs2)c(C)c1` gave MrgX1 antagonist inactive, RGS4 act inactive, MrgX1 PAM inactive, RGS4 inh inactive and MrgX1 agonist inactive.
COc1ccc(C(=O)NNC(=S)NC(=O)c2ccco2)cc1 was read as MrgX1 antagonist inactive, RGS4 act inactive, MrgX1 PAM inactive, RGS4 inh inactive, MrgX1 agonist 84*, MrgX1 ag reconf 486%*, HEK293 Ca flux inactive, HEK293 Ca counter inactive and HEK293 Ca cntr2 86*.
`COc1ccc(N(C(=O)c2snc(C(N)=O)c2N)C(C(=O)NCC2CCCO2)c2ccc(C)o2)cc1OC` (stereo unspecified) gave MrgX1 antagonist inactive, RGS4 act inactive, MrgX1 PAM inactive, RGS4 inh inactive and MrgX1 agonist inactive.
Screening Oc1c(C(c2ccccn2)N2CCCCC2)cc(Cl)c2cccnc12 (stereo unspecified) returned MrgX1 antagonist inactive, RGS4 act inactive, MrgX1 PAM inactive, RGS4 inh inactive, MrgX1 agonist 32*, MrgX1 ag reconf 97%*, HEK293 Ca flux inactive, HEK293 Ca counter inactive and HEK293 Ca cntr2 inactive.
For Cc1ccc(C(C[N+](=O)[O-])c2c(N)n(C)c(=O)n(C)c2=O)cc1 (stereo unspecified) the results were MrgX1 antagonist inactive, RGS4 act inactive, MrgX1 PAM inactive, RGS4 inh inactive and MrgX1 agonist inactive.
For CCOC(=O)Cc1csc(NC(=O)c2sc3nc4ccc(CC)cc4cc3c2N)n1 the results were MrgX1 antagonist inactive, RGS4 act inactive, MrgX1 PAM inactive, RGS4 inh inactive and MrgX1 agonist inactive.
Screening Cc1ccc(-c2ccc(CCC(=O)O)n2Cc2ccco2)cc1 returned MrgX1 antagonist inactive, RGS4 act inactive, MrgX1 PAM inactive, RGS4 inh inactive, MrgX1 agonist 31*, MrgX1 ag reconf 129%*, HEK293 Ca flux inactive, HEK293 Ca counter inactive and HEK293 Ca cntr2 inactive.
Cc1cc(Nc2ccc(Cl)cc2)nc(N)n1 was read as MrgX1 antagonist inactive, RGS4 act inactive, MrgX1 PAM inactive, RGS4 inh inactive, MrgX1 agonist 35*, MrgX1 ag reconf 207%*, HEK293 Ca flux inactive, HEK293 Ca counter inactive and HEK293 Ca cntr2 inactive.
For Cc1ccc2[nH]c(=O)c(C(c3nnnn3C3CCCC3)N(Cc3cccnc3)Cc3ccco3)cc2c1 (stereo unspecified) the results were MrgX1 antagonist inactive, RGS4 act inactive, MrgX1 PAM inactive, RGS4 inh inactive and MrgX1 agonist inactive.

Screening results (PubChem)
